From ChEMBL document CHEMBL4689842, “EUbOPEN Chemogenomics Library wave 1” (2021)

System: HEK-293T
Assay: Multiplex assay against HEK293T;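 as to Population Tubulin-Different-Phenotype (%): share of the cells with healthy nuclei that show this phenotype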
Type: toxicity, cell-based
Settings: human
Summary of the method: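 Live cells were stained at seeding with Hoechst33342, BioTracker Green Microtubule Cytoskeleton Dye, MitoTracker Red and Annexin V Alexa Fluor 680. Following compound addition, they were imaged on a CQ1 microscope at 37°C and 5% CO2 and gated by CellPathfinder machine learning into Hoechst high-intensity objects or normal cells, with normal cells split into healthy, pyknosed or fragmented nuclei and pyknosed cells into mitotic or apoptotic. Tubulin, mitochondrial-mass and membrane-permeability phenotypes are per cents of healthy-nucleus cells.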

[1] = 12 h, 1 µM, compound concentration 1 uM, replicate 1
[2] = 12 h, 1 µM, compound concentration 1 uM, replicate 2
[3] = 12 h, 10 µM, compound concentration 10 uM, replicate 1
[4] = 12 h, 10 µM, compound concentration 10 uM, replicate 2
[5] = 24 h, 1 µM, compound concentration 1 uM, replicate 1
[6] = 24 h, 1 µM, compound concentration 1 uM, replicate 2
[7] = 24 h, 10 µM, compound concentration 10 uM, replicate 1
[8] = 24 h, 10 µM, compound concentration 10 uM, replicate 2
[9] = 48 h, 1 µM, compound concentration 1 uM, replicate 1
[10] = 48 h, 1 µM, compound concentration 1 uM, replicate 2
[11] = 48 h, 10 µM, compound concentration 10 uM, replicate 1
[12] = 48 h, 10 µM, compound concentration 10 uM, replicate 2

SMILES: CCCCN(CC)c1nc(C)nc2c1c(C)cn2-c1c(C)cc(C)cc1C.Cl
- Population Apoptotic (%) [1]: 49%
- Population Fragmented Nuclei (%) [1]: 15%
- Population Healthy Nuclei (%) [1]: 45%
- Population Hoechst High Intensity Objects (%) [1]: 16%
- Population Membrane Permeable-Phenotype (%) [1]: 5%
- Population Mitochondria Different-Phenotype (%) [1]: 79%
- Population Mitotic Cells (%) [1]: 50%
- Population Normal (%) [1]: 83%
- Population Pyknosed Nuclei (%) [1]: 39%
- Population Tubulin-Different-Phenotype (%) [1]: 32%
- Total Cell Count [1]: 241
- Population Apoptotic (%) [2]: 11%
- Population Fragmented Nuclei (%) [2]: 5%
- Population Healthy Nuclei (%) [2]: 43%
- Population Hoechst High Intensity Objects (%) [2]: 1%
- Population Membrane Permeable-Phenotype (%) [2]: 6%
- Population Mitochondria Different-Phenotype (%) [2]: 11%
- Population Mitotic Cells (%) [2]: 88%
- Population Normal (%) [2]: 98%
- Population Pyknosed Nuclei (%) [2]: 51%
- Population Tubulin-Different-Phenotype (%) [2]: 17%
- Total Cell Count [2]: 240
- Population Apoptotic (%) [3]: 59%
- Population Fragmented Nuclei (%) [3]: 13%
- Population Hoechst High Intensity Objects (%) [3]: 8%
- Population Membrane Permeable-Phenotype (%) [3]: 1%
- Population Mitochondria Different-Phenotype (%) [3]: 95%
- Population Mitotic Cells (%) [3]: 40%
- Population Normal (%) [3]: 91%
- Population Pyknosed Nuclei (%) [3]: 49%
- Population Tubulin-Different-Phenotype (%) [3]: 75%
- Total Cell Count [3]: 236
- Population Apoptotic (%) [4]: 27%
- Population Fragmented Nuclei (%) [4]: 7%
- Population Healthy Nuclei (%) [4]: 37%
- Population Hoechst High Intensity Objects (%) [4]: 7%
- Population Membrane Permeable-Phenotype (%) [4]: 6%
- Population Mitochondria Different-Phenotype (%) [4]: 68%
- Population Mitotic Cells (%) [4]: 72%
- Population Normal (%) [4]: 92%
- Population Pyknosed Nuclei (%) [4]: 54%
- Population Tubulin-Different-Phenotype (%) [4]: 60%
- Total Cell Count [4]: 211
- Population Apoptotic (%) [5]: 48%
- Population Fragmented Nuclei (%) [5]: 16%
- Population Healthy Nuclei (%) [5]: 41%
- Population Hoechst High Intensity Objects (%) [5]: 13%
- Population Membrane Permeable-Phenotype (%) [5]: 4%
- Population Mitochondria Different-Phenotype (%) [5]: 61%
- Population Mitotic Cells (%) [5]: 51%
- Population Normal (%) [5]: 86%
- Population Pyknosed Nuclei (%) [5]: 42%
- Population Tubulin-Different-Phenotype (%) [5]: 36%
- Total Cell Count [5]: 247
- Population Apoptotic (%) [6]: 15%
- Population Fragmented Nuclei (%) [6]: 4%
- Population Healthy Nuclei (%) [6]: 61%
- Population Hoechst High Intensity Objects (%) [6]: 1%
- Population Membrane Permeable-Phenotype (%) [6]: 9%
- Population Mitochondria Different-Phenotype (%) [6]: 13%
- Population Mitotic Cells (%) [6]: 84%
- Population Normal (%) [6]: 98%
- Population Pyknosed Nuclei (%) [6]: 33%
- Population Tubulin-Different-Phenotype (%) [6]: 21%
- Total Cell Count [6]: 308
- Population Apoptotic (%) [7]: 64%
- Population Fragmented Nuclei (%) [7]: 10%
- Population Hoechst High Intensity Objects (%) [7]: 9%
- Population Membrane Permeable-Phenotype (%) [7]: 1%
- Population Mitochondria Different-Phenotype (%) [7]: 95%
- Population Mitotic Cells (%) [7]: 35%
- Population Normal (%) [7]: 90%
- Population Pyknosed Nuclei (%) [7]: 37%
- Population Tubulin-Different-Phenotype (%) [7]: 89%
- Population Apoptotic (%) [8]: 29%
- Population Fragmented Nuclei (%) [8]: 4%
- Population Healthy Nuclei (%) [8]: 51%
- Population Hoechst High Intensity Objects (%) [8]: 6%
- Population Membrane Permeable-Phenotype (%) [8]: 4%
- Population Mitochondria Different-Phenotype (%) [8]: 73%
- Population Mitotic Cells (%) [8]: 70%
- Population Normal (%) [8]: 93%
- Population Pyknosed Nuclei (%) [8]: 44%
- Population Tubulin-Different-Phenotype (%) [8]: 81%
- Total Cell Count [8]: 231
- Population Apoptotic (%) [9]: 43%
- Population Fragmented Nuclei (%) [9]: 20%
- Population Healthy Nuclei (%) [9]: 46%
- Population Hoechst High Intensity Objects (%) [9]: 12%
- Population Membrane Permeable-Phenotype (%) [9]: 2%
- Population Mitochondria Different-Phenotype (%) [9]: 26%
- Population Mitotic Cells (%) [9]: 56%
- Population Normal (%) [9]: 87%
- Population Pyknosed Nuclei (%) [9]: 32%
- Population Tubulin-Different-Phenotype (%) [9]: 22%
- Total Cell Count [9]: 315
- Population Apoptotic (%) [10]: 15%
- Population Fragmented Nuclei (%) [10]: 7%
- Population Healthy Nuclei (%) [10]: 82%
- Population Hoechst High Intensity Objects (%) [10]: 3%
- Population Membrane Permeable-Phenotype (%) [10]: 4%
- Population Mitochondria Different-Phenotype (%) [10]: 8%
- Population Mitotic Cells (%) [10]: 84%
- Population Normal (%) [10]: 96%
- Population Pyknosed Nuclei (%) [10]: 10%
- Population Tubulin-Different-Phenotype (%) [10]: 17%
- Total Cell Count [10]: 539
- Population Apoptotic (%) [11]: 49%
- Population Fragmented Nuclei (%) [11]: 13%
- Population Healthy Nuclei (%) [11]: 67%
- Population Hoechst High Intensity Objects (%) [11]: 9%
- Population Membrane Permeable-Phenotype (%) [11]: 3%
- Population Mitochondria Different-Phenotype (%) [11]: 74%
- Population Mitotic Cells (%) [11]: 50%
- Population Normal (%) [11]: 90%
- Population Pyknosed Nuclei (%) [11]: 19%
- Population Tubulin-Different-Phenotype (%) [11]: 70%
- Total Cell Count [11]: 365
- Population Apoptotic (%) [12]: 36%
- Population Fragmented Nuclei (%) [12]: 7%
- Population Healthy Nuclei (%) [12]: 74%
- Population Hoechst High Intensity Objects (%) [12]: 2%
- Population Membrane Permeable-Phenotype (%) [12]: 0%
- Population Mitochondria Different-Phenotype (%) [12]: 54%
- Population Mitotic Cells (%) [12]: 63%
- Population Normal (%) [12]: 97%
- Population Pyknosed Nuclei (%) [12]: 18%
- Population Tubulin-Different-Phenotype (%) [12]: 67%
- Total Cell Count [12]: 337
